ABHD4 inh: ABHD4 (mouse) inhibition, primary FP screen; Q8VD66; purified mABHD4, FP-Rh probe fluorescence polarization; inhibition, % at 8.92 µM; 370,000 compounds, 0.54% hits; AID 720543;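 active = inhibition exceeding the mean over every tested compound plus 3 SD, cut at about 30% in these data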;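 also: 0% = plate median of compound wells and 100% = S159A mutant with DMSO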
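Test system: mABHD4 protein | Buffer or medium: HEPES pH 7.0 buffer, 150 mM NaCl, 0.01% Pluronic F-127 | Probe or stimulus: FP-Rh fluorescent activity-based probe, added after compound pre-incubation | Timing: Pre-incubation 45 min, probe exposure 60 min, at 25 °C | Technique: Fluorescence polarization, excitation 525 nm, emission 598 nm, BODIPY TMR filters | Repeats: Single well per compound (singlicate)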
TCR CD3 inh: inhibitors of human TCR-CD3 interaction; TAMRA-labeled TCR probe fluorescence, biochemical; inhibition, % at 9.4 µM; 360,000 compounds, 0.37% hits; AID 651800; in the data active = inhibition above about 19%;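 also: recombinant mutant TCR 2C K166C tagged with TAMRA read by polarization; 0% = receptor in buffer alone and 100% = receptor with positive control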
DAGLB inh: diacylglycerol lipase beta (human) inhibition. inhibition, % at 5.17 µM. 340,000 compounds, 0.059% hits. HEK293T DAGLB membrane lysate, EnzChek fluorogenic substrate; in the data active = inhibition above about 34%;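 also: 0% = enzyme with vehicle and 100% = wells lacking enzyme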
HTRA1 inhibitor: inhibitors of human serine peptidase HTRA1 | inhibition, % at 5.96 µM | recombinant HTRA1, FP-rhodamine activity-based probe, fluorescence polarization | 340,000 compounds, 0.5% hits | Q92743 | AID 504803; in the data active = inhibition above about 36%;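 also: 0% = enzyme with DMSO and 100% = wells lacking enzyme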
Target sequence (Q92743 whole entry, looked up): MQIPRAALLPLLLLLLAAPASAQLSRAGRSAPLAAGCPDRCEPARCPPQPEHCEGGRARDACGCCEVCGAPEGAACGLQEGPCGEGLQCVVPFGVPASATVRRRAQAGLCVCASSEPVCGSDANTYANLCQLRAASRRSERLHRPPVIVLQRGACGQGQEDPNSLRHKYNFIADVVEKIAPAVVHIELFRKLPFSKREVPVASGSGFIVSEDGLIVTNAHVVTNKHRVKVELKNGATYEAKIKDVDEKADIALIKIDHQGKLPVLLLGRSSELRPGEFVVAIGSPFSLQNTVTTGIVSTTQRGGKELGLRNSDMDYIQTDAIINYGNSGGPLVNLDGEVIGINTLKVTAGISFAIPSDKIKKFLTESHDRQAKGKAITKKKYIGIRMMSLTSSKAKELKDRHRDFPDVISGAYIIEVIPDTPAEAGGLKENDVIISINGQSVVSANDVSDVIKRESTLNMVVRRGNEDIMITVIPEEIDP
SIAE primary: human SIAE inhibition, primary screen; inhibition, % at 9.66 µM; SIAE FP-Rh probe binding, fluorescence polarization; Q9HAT2; 370,000 compounds, 0.69% hits;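 active = inhibition above a cutoff: mean of compounds within the control limits plus 3 SD of those, cut at about 17% in these data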;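 also: 0% = plate median of compound wells and 100% = probe without SIAE protein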
HTRA1 inh conf: confirmation of human HTRA1 inhibitors. shares compounds with HTRA1 inhibitor. recombinant HTRA1, FP-rhodamine activity-based probe, fluorescence polarization. inhibition, % at 5.96 µM. 1,600 compounds, 66% hits;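 active = mean inhibition over three repeats above a set limit taken from the earlier primary screen, cut at about 37% in these data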;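 also: 0% = HTRA1 with DMSO and 100% = wells lacking HTRA1; inhibitors block probe binding so polarization drops and inhibition rises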
Active calls of the source: *. In the library only some 1.6% were active in any assay of this set; here they are far more common.

Screening Nc1nc(-c2ccccn2)nc(N)c1Cc1ccc(Cl)cc1Cl returned ABHD4 inh 8, TCR CD3 inh -4, DAGLB inh -4, HTRA1 inhibitor 39*, SIAE primary -10 and HTRA1 inh conf 35.
For O=C(C(=O)N1CCN(C(=O)c2ccccc2C(F)(F)F)CC1)c1cccc(C(F)(F)F)c1 the results were ABHD4 inh 0, TCR CD3 inh 3 and SIAE primary -1.
`O=C(N/N=C/c1sc(N2CCOCC2)nc1-c1ccccc1)c1cccc(S(=O)(=O)N2CCOCC2)c1` gave ABHD4 inh -6, TCR CD3 inh -3, DAGLB inh 4, HTRA1 inhibitor 45*, SIAE primary -3 and HTRA1 inh conf 119*.
`COc1cc(C(C(=O)NC(C)(C)C)N(C(=O)CNC(=O)c2cccs2)c2ccccc2)cc(OC)c1OC` (stereo not drawn) gave ABHD4 inh 1, TCR CD3 inh 3, DAGLB inh -4, HTRA1 inhibitor 6 and SIAE primary 1.
O=C(N/N=C/c1c[nH]c2ccccc12)c1ccc(O)c(O)c1 was read as ABHD4 inh 27, TCR CD3 inh 6, DAGLB inh 4, HTRA1 inhibitor 53*, SIAE primary 5 and HTRA1 inh conf 82*.
Oc1ccc(/C=N/Nc2cccc3cccnc23)c(O)c1 was read as ABHD4 inh 29, TCR CD3 inh -5, DAGLB inh 3, HTRA1 inhibitor 47*, SIAE primary 7 and HTRA1 inh conf 33.
For COC(=O)C(C[N+](=O)[O-])C1=C(O)CC(C)(C)CC1=O (stereo not drawn) the results were ABHD4 inh 10 and SIAE primary 4.
Screening CCCCOCCCNC(=O)C[C@@H]1C[C@@]2(C(=O)OCC)CCC=C2N(Cc2cccc3ccccc23)C1=O returned ABHD4 inh -13, TCR CD3 inh 7 and SIAE primary -1.
`CC(=O)N1CCN(c2ccc(NCc3ccc(-c4ccc(Br)cc4)o3)cc2)CC1` gave ABHD4 inh 29, TCR CD3 inh 2, DAGLB inh 8, HTRA1 inhibitor 44*, SIAE primary 8 and HTRA1 inh conf 19.
`Cc1cc2c(N=O)c(NO)ccc2[nH]1` gave DAGLB inh 4, HTRA1 inhibitor 40* and HTRA1 inh conf 74*.
Screening C=CCn1c(C)cc(-c2csc(NC)n2)c1C returned ABHD4 inh 17, TCR CD3 inh -9, DAGLB inh 1, HTRA1 inhibitor 42*, SIAE primary 6 and HTRA1 inh conf 28.
CCCCC(CC)CO (stereo not drawn) was read as ABHD4 inh -1, TCR CD3 inh 14, DAGLB inh -3, HTRA1 inhibitor 1 and SIAE primary 2.
Screening Brc1csc(/C=N/Nc2nc3ccccc3s2)c1 returned ABHD4 inh 28, TCR CD3 inh -8, DAGLB inh 2, HTRA1 inhibitor 40*, SIAE primary 15 and HTRA1 inh conf 36.
`Cc1ccc(N=Nc2ccc(O)c3ncccc23)cc1` gave ABHD4 inh 16, TCR CD3 inh 5, DAGLB inh 6, HTRA1 inhibitor 50*, SIAE primary 3 and HTRA1 inh conf 70*.
For COc1ccc(-c2noc(C3CCCN(C(=O)NC4CCC(C)CC4)C3)n2)cc1 (stereo not drawn) the results were ABHD4 inh 0 and SIAE primary 8.
Screening O=C(NNC(=O)c1ccncc1)Nc1ccc(Br)cc1 returned ABHD4 inh 4, TCR CD3 inh -3, DAGLB inh -2, HTRA1 inhibitor -1 and SIAE primary 4.
For COc1cccc(C2NC(=S)N(Cc3ccc(Br)cc3)C(C)=C2C(C)=O)c1 (stereo not drawn) the results were ABHD4 inh -10, TCR CD3 inh 2 and SIAE primary -6.
`S=C(Nc1cc(Cl)cc(Cl)c1)NC(c1ccccc1)c1ccccc1` gave ABHD4 inh -101 and SIAE primary -140.
For CC(C)(C)OC(=O)NCCc1ccccc1/C=C/S(=O)(=O)NCc1ccccc1 the results were ABHD4 inh -6 and SIAE primary 2.
Brc1cc2c(cc1/C=N/Nc1nc3ccccc3s1)OCO2 was read as ABHD4 inh 2, TCR CD3 inh -2, DAGLB inh 3, HTRA1 inhibitor -7 and SIAE primary 9.
Screening C=CCn1c(C)cc(-c2csc(N)n2)c1C returned ABHD4 inh 20, TCR CD3 inh 1, DAGLB inh 0, HTRA1 inhibitor 60*, SIAE primary 8 and HTRA1 inh conf 31.
For O=C(N[C@@H]1CC[C@H]2SC[C@H](C(=O)O)N2C1=O)OCC1c2ccccc2-c2ccccc21 the results were ABHD4 inh -2 and SIAE primary 0.
O=C(OCCc1ccccc1)c1cc(O)c(O)c(O)c1 was read as ABHD4 inh 17, TCR CD3 inh 17, DAGLB inh 13, HTRA1 inhibitor 56*, SIAE primary -13 and HTRA1 inh conf 87*.
For COc1cccc(N(C)C(=O)[C@@H](C)[C@@H](O)c2ccc(Cl)cc2)c1 the results were ABHD4 inh -1 and SIAE primary -2.
Screening O=C(/C=C/c1ccco1)Oc1cc(Br)cc(/C=N/NC(=O)c2ccccc2O)c1 returned ABHD4 inh 15, TCR CD3 inh 12, DAGLB inh 14, HTRA1 inhibitor 84*, SIAE primary 3 and HTRA1 inh conf 143*.
Screening Cc1ccccc1N=Cc1cccc(O)c1O returned DAGLB inh 7, HTRA1 inhibitor 49* and HTRA1 inh conf 32.
For Cc1ccccc1OCC(=O)N/N=C1\CC(=O)CC(C)(C)C1 the results were ABHD4 inh -6, TCR CD3 inh 7, DAGLB inh -2, HTRA1 inhibitor 3 and SIAE primary 4.
Screening COc1ccc(-n2nnnc2SCC(=O)c2ccc(O)c(O)c2)cc1 returned ABHD4 inh 24, TCR CD3 inh 18, DAGLB inh 15, HTRA1 inhibitor 46*, SIAE primary 4 and HTRA1 inh conf 61*.
`Cc1ccccc1C(=O)N1CCC(C(=O)Nc2cccc(F)c2)CC1` gave ABHD4 inh -5, TCR CD3 inh 0, DAGLB inh -2, HTRA1 inhibitor 0 and SIAE primary 26*.
For Nc1cc(N)c(OCC(F)(F)F)cc1OCC(F)(F)F the results were DAGLB inh 0, HTRA1 inhibitor 48* and HTRA1 inh conf 34.
COc1cccc(C2Nc3c(F)cc(Br)cc3C3C=CCC32)c1OC (stereo not drawn) was read as ABHD4 inh 1, TCR CD3 inh 2, DAGLB inh 4, HTRA1 inhibitor 44*, SIAE primary 2 and HTRA1 inh conf -19.

Assay outcomes from PubChem BioAssay.
